An excerpt weighted towards active compounds, which were near 1.7% of everything screened.
HNF4A DNA FP – change in binding of human HNF4 alpha to DNA. P41235. HNF4a-FITC DNA binding, fluorescence polarization, 1 h. AID 1224865. activity change, % at 10 µM. 0.3% of 360,000 active; in the data active = activity change above about 30%, passing the limit was not always enough
Target sequence (P41235 whole entry, looked up): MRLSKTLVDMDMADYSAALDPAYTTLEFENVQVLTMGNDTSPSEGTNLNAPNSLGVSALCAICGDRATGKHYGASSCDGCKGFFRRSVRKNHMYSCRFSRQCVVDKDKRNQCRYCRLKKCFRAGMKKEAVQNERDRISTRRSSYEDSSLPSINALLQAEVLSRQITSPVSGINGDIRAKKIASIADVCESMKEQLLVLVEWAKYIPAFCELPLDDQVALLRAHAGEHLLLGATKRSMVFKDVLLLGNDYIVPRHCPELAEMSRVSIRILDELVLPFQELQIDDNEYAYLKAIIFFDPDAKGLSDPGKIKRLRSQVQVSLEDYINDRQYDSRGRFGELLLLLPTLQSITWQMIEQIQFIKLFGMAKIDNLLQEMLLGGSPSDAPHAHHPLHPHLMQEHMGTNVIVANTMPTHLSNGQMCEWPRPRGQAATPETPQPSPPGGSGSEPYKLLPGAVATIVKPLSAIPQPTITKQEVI
Tb MetRS inh – blocks T. brucei methionyl-tRNA synthetase activity. purified T. brucei MetRS, ATP depletion, Kinase-Glo luminescence. 0.4% of 360,000 active. inhibition, % at 11.9 µM;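 active = inhibition above a per-plate cutoff of the control wells' mean inhibition plus 3 SD, cut at about 5.5% in these data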
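Dosing: 11.9 µM compound single dose, 0.9% DMSO; Assay system: purified T. brucei MetRS enzyme; Measured by: Kinase-Glo luciferase luminescence reporting remaining unconsumed ATP; Schedule: 15 min plus 2 h at 25 °C.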
IDE cell activ – activators of human insulin-degrading enzyme in cells | activation, % at 5.96 µM | 0.073% of 340,000 active | HEK cells, FAbeta-B cleavage, fluorescence polarization; 0% vehicle, 100% cell-free pure enzyme wells | P14735;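 active = activation above the mean of all tested compounds plus 3 SD, set per screening campaign, cut at about 17% in these data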
CSN inh – blocks human CSN-mediated cullin deneddylation. Purified CSN, SCF-Nedd8-OG deneddylation, fluorescence polarization. AID 651999. 0.38% of 360,000 active. inhibition, % at 12.5 µM;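 active = pattern-corrected inhibition above about 35%, with an unprinted fluorescence ratio check between 0.5 and 1.5, limit read from the data, passing the limit was not always enough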
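Test system: Human Csn5 produced in HEK293T cells | Compound: 12.5 µM single point | Times: 90 min, room temperature | Signal: Fluorescence polarization readout | Read-out basis: % inhibition of substrate cleavage by Csn5 | Controls: no-enzyme wells high, enzyme-with-substrate wells low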
IDE cell inh – inhibitors of human insulin-degrading enzyme in cells; HEK cells, FAbetaB cleavage, fluorescence polarization; inhibition, % at 5.59 µM; P14735; 0.41% of 320,000 active;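 active = percent inhibition above the average of all tested compounds plus 3 SD, set per screening campaign, cut at about 16% in these data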;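 note: IDE supplied by intact live HEK cells; FP after avidin binding of uncleaved biotin substrate so inhibition keeps polarization high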
TPT1 inh – blocks Candida albicans tRNA 2'-phosphotransferase | recombinant caTPT1, FP RNA substrate dephosphorylation | inhibition, % at 5 µM | 0.81% of 300,000 active | AID 1962;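 active = inhibition above the mean of all tested compounds plus 3 SD, set per screening campaign, cut at about 24% in these data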
TPT1 inh confirm – confirmation of Candida albicans TPT1 inhibitors; shares compounds with TPT1 inh; recombinant caTPT1, fluorescence polarization, RNase T1 coupled; inhibition, % at 5 µM; 74% of 2,400 active; AID 2149;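 active = inhibition above the primary screen limit, the mean inhibition of all tested compounds plus 3 SD, cut at about 25% in these data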
RNase T1 counter – blocks Aspergillus oryzae RNase T1, a TPT1 counter-screen; shares compounds with TPT1 inh; inhibition, % at 5 µM; 83% of 2,400 active; RNase T1 cleavage, fluorescence polarization, 1536-well;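 active = inhibition above the solvent-only control well mean plus 3 SD, limit set per screening run, cut at about 23% in these data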;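 note: inhibitors block cleavage so intact labeled substrate keeps polarization high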
Target sequence (P00651 whole entry, looked up): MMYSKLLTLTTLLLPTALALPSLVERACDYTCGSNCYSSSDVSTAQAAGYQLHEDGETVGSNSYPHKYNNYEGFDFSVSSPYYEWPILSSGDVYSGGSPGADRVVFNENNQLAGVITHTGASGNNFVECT
Hits are given with their value.

For CCCCc1nc2c(C)c(N)cnc2n1Cc1cccc([N+](=O)[O-])c1 the results were HNF4A DNA FP inactive, Tb MetRS inh inactive, IDE cell activ inactive, CSN inh inactive, IDE cell inh inactive and TPT1 inh inactive.
Screening O=C(N/N=C/c1ccc(N2CCOCC2)s1)c1ccc(NS(=O)(=O)c2cccs2)cc1 returned HNF4A DNA FP inactive, Tb MetRS inh inactive, IDE cell activ inactive, CSN inh inactive, IDE cell inh inactive, TPT1 inh 29, TPT1 inh confirm 78 and RNase T1 counter 90.
Screening COc1ccc(S(=O)(=O)N2CCN(C(=O)c3cc(C)nc4ccccc34)CC2)cc1OC returned HNF4A DNA FP inactive, Tb MetRS inh inactive, IDE cell activ inactive, CSN inh inactive and IDE cell inh inactive.
O=C(c1ccco1)N1CCN(C(=O)c2cccc3c2C(=O)N(C2CCCCC2)C3)CC1 was read as HNF4A DNA FP inactive, Tb MetRS inh inactive, IDE cell activ inactive, CSN inh inactive, IDE cell inh inactive, TPT1 inh 27, TPT1 inh confirm inactive and RNase T1 counter 26.
CCc1ccc(CN(C)C(=O)c2cc(COc3ccc(OC)cc3Cl)on2)nc1 was read as HNF4A DNA FP inactive, Tb MetRS inh inactive, IDE cell activ inactive, CSN inh inactive, IDE cell inh inactive and TPT1 inh inactive.
Screening CCOC(=O)CCSc1nc(C)cc(C(F)(F)F)c1C#N returned HNF4A DNA FP inactive, Tb MetRS inh inactive, IDE cell activ inactive, CSN inh 38, IDE cell inh inactive, TPT1 inh 25, TPT1 inh confirm 33 and RNase T1 counter 44.
COc1ccccc1N=Nc1nc(-c2ccccc2)c(-c2ccccc2)[nH]1 was read as HNF4A DNA FP inactive, Tb MetRS inh inactive, IDE cell activ inactive, CSN inh inactive, IDE cell inh inactive, TPT1 inh 25, TPT1 inh confirm 33 and RNase T1 counter 42.
For CN=C1S/C(=C\c2ccc(N3CCCC3)c(F)c2)C(=O)N1C the results were HNF4A DNA FP inactive, Tb MetRS inh inactive, IDE cell activ inactive, CSN inh inactive, IDE cell inh inactive, TPT1 inh 30, TPT1 inh confirm 52 and RNase T1 counter 66.
For Nc1ccc(C(=O)N/N=C/c2sc(N3CCOCC3)nc2-c2ccccc2)cc1 the results were HNF4A DNA FP inactive, Tb MetRS inh inactive, IDE cell activ inactive, CSN inh inactive, IDE cell inh inactive and TPT1 inh inactive.
For NC(=O)c1ncn([C@@H]2O[C@H](CNCc3cccc(OC4CCCC4)c3)[C@@H](O)[C@H]2O)n1 the results were HNF4A DNA FP inactive, Tb MetRS inh inactive, IDE cell activ inactive and CSN inh inactive.
`Nc1c(C(=O)c2ccccc2)sc2nsc(SCCN3CCCC3)c12` gave HNF4A DNA FP 38, Tb MetRS inh inactive, IDE cell activ inactive, CSN inh inactive, IDE cell inh inactive, TPT1 inh 48, TPT1 inh confirm 47 and RNase T1 counter 56.
`O=C(CSc1nc2ccccc2[nH]1)Nc1ccc2[nH]c(=O)[nH]c2c1` gave HNF4A DNA FP inactive, Tb MetRS inh inactive, IDE cell activ inactive, CSN inh inactive and IDE cell inh inactive.
For O=C1NC(=S)N/C1=C/c1cc([N+](=O)[O-])ccc1O the results were HNF4A DNA FP inactive, Tb MetRS inh inactive, IDE cell activ inactive, CSN inh inactive, IDE cell inh inactive, TPT1 inh 43, TPT1 inh confirm 43 and RNase T1 counter 52.
Screening CC1CC(C)CN(CCCNS(=O)(=O)c2ccc3c(c2)oc(=O)n3C)C1 (stereo not given) returned HNF4A DNA FP inactive, Tb MetRS inh inactive, IDE cell activ inactive and CSN inh inactive.
Screening Cc1cccnc1NC(=O)CCNC(=O)c1ccc(Br)cc1 returned HNF4A DNA FP inactive, Tb MetRS inh inactive, IDE cell activ inactive and CSN inh inactive.
Screening Cc1ccc(O)c(NC(=O)c2noc3c2CCCCC3)c1 returned HNF4A DNA FP inactive, Tb MetRS inh inactive, IDE cell activ inactive, CSN inh inactive, IDE cell inh inactive, TPT1 inh 25, TPT1 inh confirm inactive and RNase T1 counter inactive.
Screening CCCCn1c(N)c(N(CCOC)C(=O)COc2ccc(Cl)cc2)c(=O)[nH]c1=O returned HNF4A DNA FP inactive, Tb MetRS inh inactive, IDE cell activ inactive, CSN inh inactive, IDE cell inh inactive and TPT1 inh inactive.
`CCOC(=O)Cn1cnc2sc3c(c2c1=O)CCC3` gave HNF4A DNA FP inactive, Tb MetRS inh inactive, IDE cell activ inactive, CSN inh inactive, IDE cell inh inactive, TPT1 inh 35.9, TPT1 inh confirm inactive and RNase T1 counter 22.7.
For O=C1c2cccc3c(N4CCCCC4)ccc(c23)C(=O)N1CCO the results were HNF4A DNA FP inactive, Tb MetRS inh inactive, IDE cell activ inactive, CSN inh inactive, IDE cell inh 50.8, TPT1 inh 49.9, TPT1 inh confirm inactive and RNase T1 counter inactive.
COC(=O)/C=C1\N/C(=N\c2nc(C)cc(C)n2)N(c2ccc(C)c(C)c2)C1=O was read as HNF4A DNA FP inactive, Tb MetRS inh inactive, IDE cell activ inactive, CSN inh inactive, IDE cell inh inactive and TPT1 inh inactive.
`c1ccc(C2Oc3ccccc3C3CC(c4cccs4)=NN32)cc1` (stereo not given) gave HNF4A DNA FP inactive, Tb MetRS inh inactive, IDE cell activ inactive, CSN inh inactive, IDE cell inh inactive, TPT1 inh 49, TPT1 inh confirm 57 and RNase T1 counter 69.
CCCn1c(N)nc2ccccc21 was read as HNF4A DNA FP inactive, Tb MetRS inh inactive, IDE cell activ inactive, CSN inh inactive, IDE cell inh inactive and TPT1 inh inactive.
For CCOc1cc2c(cc1/C=C/c1noc(C)c1[N+](=O)[O-])OC(C)C2 (stereo not given) the results were HNF4A DNA FP inactive, Tb MetRS inh inactive, IDE cell activ inactive, CSN inh 47, IDE cell inh inactive, TPT1 inh 75, TPT1 inh confirm 73 and RNase T1 counter 83.
Screening CCOC(=O)/C(C#N)=C\c1ccc(N2CCN(C/C=C/c3ccccc3)CC2)cc1 returned HNF4A DNA FP inactive, Tb MetRS inh inactive, IDE cell activ inactive, CSN inh inactive, IDE cell inh inactive, TPT1 inh 46, TPT1 inh confirm 82 and RNase T1 counter 92.
`Cc1cc(C)n(-c2ccccc2C#N)n1` gave HNF4A DNA FP inactive, Tb MetRS inh inactive, IDE cell activ inactive, CSN inh inactive, IDE cell inh inactive and TPT1 inh inactive.
`CC(C(=O)O)N1C(=O)/C(=C/c2cccn2C)SC1=S` (stereo not given) gave HNF4A DNA FP 85, Tb MetRS inh inactive, IDE cell activ inactive, CSN inh 48, IDE cell inh inactive, TPT1 inh 96, TPT1 inh confirm 105 and RNase T1 counter 118.

Screens deposited in PubChem by several laboratories.
